Laboratory results from ChEMBL document CHEMBL5316304, “Collaborative Virtual Screening Identifies a 2-Aryl-4-aminoquinazoline Series with Efficacy in an In Vivo Model of Trypanosoma cruzi Infection” (J Med Chem, 2023).
≈ marks a conversion by molar mass, not a printed value.

Assays:
[1] = Volume of distribution at steady state in Balb/C mouse plasma at 50 mg/kg, po or 1 mg/kg, iv by LC/MS/MS analysis; assay type: ADME, organism-based; conditions: in vivo
How it was run: (§1)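 Female Balb/c mice received a single i.v. dose of 1 mg/kg and a single oral dose of 50 mg/kg. PK parameters came from blood concentration–time profiles. Brain-to-plasma ratio was taken at 0.5 h.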

[2] = Toxicity in Balb/C mouse assessed as drug tolerability at 50 mg/kg, po bid measured after 5 days by LC/MS/MS analysis; assay type: organism-based; conditions: in vivo, 120 h, time 5 day
How it was run: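 Healthy female mice, one per group, were dosed orally twice daily for 5 days at 10, 50 or 100 mg/kg, with vehicle controls (0.5% HPMC/0.5% benzyl alcohol/0.4% Tween 80 in water). Readouts were mortality, clinical signs, body weight, food consumption and gross pathology.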

Trypanosoma cruzi [3] = test: Antitrypanosomal activity against intracellular Trypanosoma cruzi infected in human U2OS cells assessed as parasite growth inhibition incubated for 72 hrs by confocal microscopy; assay type: functional, organism-based; conditions: Trypanosoma cruzi, U2OS, 72 h
[4] = AUC (0 to last) in Balb/C mouse at 50 mg/kg, po or 1 mg/kg, iv by LC/MS/MS analysis; assay type: ADME, organism-based; parameters: dose 50 mg/kg, route po; conditions: in vivo; how it was run: as §1
[5] = Selectivity index, ratio of IC50 for human U2OS cells to IC50 for intracellular Trypanosoma cruzi infected in human U2OS cells; assay type: toxicity, cell-based
How it was run: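 Host U2OS cell counts and intracellular parasite infection ratio were read from the same 72 h DRAQ5-stained confocal imaging assay. CC50 and EC50 came from 4-parameter logistic fits, and the selectivity index is their ratio.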

[6] = Toxicity in Balb/C mouse assessed as adverse reactions at 50 mg/kg, po by LC/MS/MS analysis; assay type: organism-based; conditions: in vivo
[7] = Cmax in Balb/C mouse at 50 mg/kg, po or 1 mg/kg, iv by LC/MS/MS analysis; assay type: ADME, organism-based; parameters: dose 50 mg/kg, route po; conditions: in vivo; how it was run: as §1
[8] = Ratio of drug level in Balb/C mouse brain to plasma at 50 mg/kg, po or 1 mg/kg, iv measured after 0.5 hrs by LC/MS/MS analysis; assay type: ADME, organism-based; how it was run: as §1
[9] = Kinetic solubility of compound in aqueous buffer at pH 6.8 incubated for 16 to 24 hrs by HPLC analysis; assay type: physicochemical; conditions: time 16-24 hrs, read-out: Kinetic_solubility
[10] = Half life in Balb/C mouse at 1 mg/kg, iv by LC/MS/MS analysis; assay type: ADME, organism-based; conditions: in vivo; how it was run: as §1
[11] = Permeability of compound incubated for 3 hrs by PAMPA assay; assay type: ADME; conditions: read-out: permeability
[12] = Oral bioavailability in Balb/C mouse plasma at 50 mg/kg by LC/MS/MS analysis; assay type: ADME, organism-based; conditions: in vivo
[13] = Plasma protein binding in mouse at 2 uM incubated for 6 hrs by LC/MS/MS analysis; assay type: ADME
[14] = Toxicity in Balb/C mouse assessed as drug tolerability at 50 mg/kg, po by LC/MS/MS analysis; assay type: organism-based; conditions: in vivo
[15] = Cmax in Balb/C mouse at 50 mg/kg, po or 0.1 mg/kg, iv by LC/MS/MS analysis; assay type: ADME, organism-based; parameters: dose 50 mg/kg, route po; conditions: in vivo
How it was run: (§2)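 Female Balb/c mice dosed i.v. 0.1 mg/kg as part of a five-compound cassette, and p.o. 50 mg/kg, without ABT. PK parameters came from concentration–time profiles. Brain-to-plasma ratio was taken at 1 h.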

[16] = Toxicity in BALB/c mouse infected with acute Trypanosoma cruzi CL Brener assessed as adverse effects at 50 mg/kg, po bid; assay type: organism-based; conditions: in vivo
[17] = AUC (0 to last) in Balb/C mouse at 12.5 mg/kg, po or 2 mg/kg, iv in presence of ABT by LC/MS/MS analysis; assay type: ADME, organism-based; parameters: dose 12.5 mg/kg, route po; conditions: in vivo
How it was run: (§3)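 Female Balb/c mice (n = 3 per route) dosed i.v. 2 mg/kg and p.o. 12.5 mg/kg. 1-Aminobenzotriazole, a CYP450 inhibitor, was given p.o. at 50 mg/kg 2 h before each dose. Parameters were derived from blood concentration–time profiles.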

[18] = AUC (0 to last) in Balb/C mouse at 50 mg/kg, po or 0.1 mg/kg, iv by LC/MS/MS analysis; assay type: ADME, organism-based; parameters: dose 50 mg/kg, route po; conditions: in vivo; how it was run: as §2
[19] = Cmax in Balb/C mouse at 12.5 mg/kg, po or 2 mg/kg, iv in presence of ABT by LC/MS/MS analysis; assay type: ADME, organism-based; parameters: dose 12.5 mg/kg, route po; conditions: in vivo; how it was run: as §3
[20] = Volume of distribution at steady state in Balb/C mouse plasma at 12.5 mg/kg, po or 2 mg/kg, iv in presence of ABT by LC/MS/MS analysis; assay type: ADME, organism-based; conditions: in vivo; how it was run: as §3
[21] = Oral bioavailability in Balb/C mouse at 12.5 mg/kg in presence of ABT by LC/MS/MS analysis; assay type: ADME, organism-based; conditions: in vivo; how it was run: as §3
[22] = Intrinsic clearance in human liver microsomes at 1 uM incubated for 15 to 30 mins by LC/MS/MS analysis; assay type: ADME, Microsome; conditions: time 15-30 min
[23] = Half life in Balb/C mouse plasma at 12.5 mg/kg, po in presence of ABT by LC/MS/MS analysis; assay type: ADME, organism-based; how it was run: as §3
[24] = Intrinsic clearance in mouse liver microsomes at 1 uM incubated for 15 to 30 mins by LC/MS/MS analysis; assay type: ADME, Microsome; conditions: time 15-30 min
[25] = Toxicity in Balb/C mouse assessed as drug tolerability at 12.5 mg/kg, po by LC/MS/MS analysis; assay type: organism-based; conditions: in vivo
Trypanosoma cruzi [26] = test: Antitrypanosomal activity against acute-stage Trypanosoma cruzi CL Brener infected in BALB/c mouse assessed as reduction in parasite burden at 50 mg/kg, po bid administered for 5 days by bioluminescence imaging based analysis relative to control; assay type: functional; parameters: scale not given: the % may be the effect or the level left; conditions: time 5 day
[27] = Half life in Balb/C mouse at 50 mg/kg, po by LC/MS/MS analysis; assay type: ADME, organism-based; conditions: in vivo; how it was run: as §1
[28] = Half life in Balb/C mouse plasma at 2 mg/kg, iv in presence of ABT by LC/MS/MS analysis; assay type: ADME, organism-based; how it was run: as §3
[29] = Volume of distribution at steady state in Balb/C mouse plasma at 50 mg/kg, po or 0.1 mg/kg, iv by LC/MS/MS analysis; assay type: ADME, organism-based; conditions: in vivo; how it was run: as §2
[30] = Ratio of drug level in Balb/C mouse brain to plasma at 50 mg/kg, po or 0.1 mg/kg, iv measured after 1 hr by LC/MS/MS analysis; assay type: ADME, organism-based; how it was run: as §2

SMILES: CC(C)(Nc1nc(-c2ccccn2)nc2ccccc12)c1ccccn1
- Vdss [1]: 0.909 L/kg
- Activity [2]: Toxic
- IC50 (Trypanosoma cruzi [3]): 1000 nM
- AUC(0-t) [4]: 59900 ng·h/mL
- selectivity ratio ([5]; U2OS cells, read-out: Selectivity Index): 25
- Activity [6]: Non-Toxic
- Cmax [7]: 6240 ng/mL
- BPR [8]: 1.6
- solubility kinetic [9]: 83 µg/mL (≈ 243 µM)
- half-life [10]: 1.13 h
- Papp at 3 h [11]: 25.8 ×10⁻⁶ cm/s
- F [12]: > 100%
- PPB [13]: 94.2%
- Activity [14]: Non-Toxic

SMILES: c1ccc(-c2nc(N3CCC(c4ccccn4)C3)c3ccccc3n2)nc1 (racemic)
- Activity [2]: Non-Toxic
- Cmax [15]: 3360 ng/mL
- Activity [16]: Non-Toxic
- AUC(0-t) [17]: 26900 ng·h/mL
- IC50 (Trypanosoma cruzi [3]): 790 nM
- Selectivity Index [5]: 9.1
- AUC(0-t) [18]: 9610 ng·h/mL
- Cmax [19]: 4243 ng/mL
- Vdss [20]: 0.94 L/kg
- F [21]: 67%
- CLint [22]: 73 µL/min/mg
- half-life [23]: 3.3 h
- intrinsic clearance (CLint) [24]: 258 µL/min/mg
- Activity [25]: Toxic
- solubility kinetic [9]: 83 µg/mL (≈ 235 µM)
- Activity (Trypanosoma cruzi [26]): 89.9%
- half-life [27]: 7.2 h
- Papp at 3 h [11]: 31.9 ×10⁻⁶ cm/s
- F [12]: 50%
- PPB [13]: 99.9%
- half-life [28]: 1 h
- Vdss [29]: 0.77 L/kg
- BPR [30]: 1.66
- Activity [14]: Non-Toxic
